zVAD death inh: inhibitors of zVAD-triggered necroptosis, primary screen, L929 cells. L929 zVAD necroptosis rescue, ATP luminescence, 24 h; with zVAD 60 µM. 220,000 compounds, 0.38% hits. viability rescue, % at 10 µM;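 active = activation, scaled between plate controls, above about 75%, limit read from the data; inactive = activation under that limit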;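 note: 0% = zVAD with DMSO and 100% = DMSO alone without zVAD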
RBBP9 inh: human RBBP9 inhibitors, primary screen, biochemical, fluorescence polarization, FP-Rh probe, HTS | recombinant RBBP9 | 220,000 compounds, 0.2% hits | inhibition, % at 7.94 µM | Serine hydrolase RBBP9 (Homo sapiens), O75884 | AID 1515, 2009;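 active = inhibition above the campaign mean of all tested compounds plus 3 SD, cut at about 14% in these data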;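 note: plate controls were DMSO wells with RBBP9 for no effect and wells lacking RBBP9 protein for full effect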
Target sequence (O75884 whole entry, looked up): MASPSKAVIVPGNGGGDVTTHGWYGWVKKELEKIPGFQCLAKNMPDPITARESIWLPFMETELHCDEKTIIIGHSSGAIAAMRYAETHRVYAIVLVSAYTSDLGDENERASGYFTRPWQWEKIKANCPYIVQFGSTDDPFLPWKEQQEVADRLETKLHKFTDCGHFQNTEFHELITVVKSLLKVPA
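Assay system: recombinant human RBBP9; Reagent: Serine-hydrolase probe FP-Rh, 375 nM pre-mixing; Doses: 7.94 µM single dose, 0.794% DMSO; Incubation: 30 min then 45 min, 25 °C; Detection: fluorescence polarization (mP), excitation 525 nm, emission 598 nm; Evaluation: percent inhibition from mP, scaled between DMSO and no-protein wells.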
TNF death inh: inhibitors of TNF-alpha triggered necroptosis, primary screen, cell-based, Jurkat FADD-/-, single concentration; Jurkat FADD-/- TNF necroptosis rescue, ATP luminescence, 24 h; 0 = TNF only, 100 = no-TNF cells; activation (protection from cell death), % at 10 µM; 220,000 compounds, 0.068% hits;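 active = activation, meaning protection from cell death, of at least 50% relative to plate controls; inactive = activation below 50%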;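 note: necroptosis triggered by 40 ng/mL TNF-alpha added together with compound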
Wee1 degr inh: Wee1 degradation inhibitors, primary screen, cell-based, HeLa, Wee1K328M-luciferase, luminescence. Wee1-like protein kinase (Homo sapiens), P30291. HeLa Luc-Wee1K328M stability; 100% = proteasome inhibitor MG132 effect. reporter increase, % at 5 µM. 220,000 compounds, 1.2% hits;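 active = activation above the mean of all tested compounds plus 3 SD, set per screening run, cut at about 8.8% in these data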;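 note: cells exposed to compound for 20 h before luminescence read; 0% = DMSO alone and 100% = MG132 at 30 µM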
p97 inhibitor: inhibitors of human p97 ATPase, primary screen, biochemical; Transitional endoplasmic reticulum ATPase (Homo sapiens), P55072; recombinant p97 ATPase, Kinase-Glo ATP luminescence, 3 h; inhibition, % at 8 µM; 220,000 compounds, 0.42% hits; in the data active = inhibition above about 15%;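 note: 0% = DMSO vehicle and 100% = wells lacking enzyme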
M18AAP inhibitor: PfM18AAP inhibitors, malaria aminopeptidase, primary screen, biochemical, QFRET, recombinant enzyme; M18 aspartyl aminopeptidase (Plasmodium falciparum 3D7); H-Glu-NHMec fluorogenic cleavage; 290,000 compounds, 1.2% hits; inhibition, % at 7.35 µM;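 active = inhibition above the campaign mean inhibition over all tested compounds plus 3 SD, cut at about 28% in these data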;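 note: 0% = plate median of test compound wells and 100% = 2 mM ZnCl2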
zVAD necrop conf: inhibitors of zVAD-triggered necroptosis in L929, confirmation, L929 cells, duplicate runs | shares compounds with zVAD death inh | L929 zVAD-induced necroptosis rescue, ATP luminescence, 24 h | activation (protection from necroptosis), % at 10 µM | 760 compounds, 16% hits | AID 463117, 2010;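 active = mean protection from necroptosis of at least 50% over duplicate tests; inactive = mean protection below 50%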;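 note: 0% = cells with zVAD alone and 100% = vehicle cells without zVAD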
Starred values were filed as active, the others as inactive; . = no result given; ! = a repeat was not active. Sampled rows, rich in hits. Any-hit rate of the full collection: about 2.7%.

SMILES	zVAD death inh	RBBP9 inh	TNF death inh	Wee1 degr inh	p97 inhibitor	M18AAP inhibitor	zVAD necrop conf
COc1ccc(/C=C/C(=O)Oc2cc(O)cc(O)c2)cc1	0	-5	0	1	7	-2	.
COCCN1C=C(C(=O)OC)C(c2cc3c(cc2Br)OCO3)C(C(=O)OC)=C1	0	-2	-1	-1	0	4	.
COc1cc(OC)cc(C(=O)Oc2ccc(/C=N/Nc3nc4ccccc4s3)cc2OC)c1	77*	-7	3	5	-1	6	5
CC1CN(S(=O)(=O)c2ccccc2)C(C)N1C(=O)N1CCOCC1 (centres undefined)	.	.	.	.	.	0	.
Cc1ccnc(NC(=O)Nc2cccc(F)c2)c1	92*	-3	7	0	-11	3	32
Cc1ccc(NC(=O)C(=Cc2ccc(C(=O)O)cc2)C(=O)Nc2ccc(C)cc2C)c(C)c1	85*	-9	-1	1	-6	0	40
COc1ccc(S(=O)(=O)N2C(=O)/C(=C3\SC(N)=NC3=O)c3ccccc32)cc1	1	-3	-4	-1	6	2	.
CCOC(=O)c1sc(NC(=O)Cc2ccc(C)cc2)nc1C	65	-6	8	3	1	2	.
O=c1[nH]ncn1-c1ccccc1C(F)(F)F	0	-4	-2	1	4	11	.
Oc1ccc(-c2csc(Nc3ncccn3)n2)cc1	78*	1	16	2	3	-16	75*
Cc1ccc(-c2cnc(-c3ccccc3C(=O)O)o2)cc1	.	.	.	.	.	7	.
CC1=NNC(=O)C1C(c1cccc(O)c1)C(C#N)C#N (centres undefined)	1	11	-3	-1	12	-6	.
COc1ccc(Nc2nnc(-c3ccc(O)cc3)c3ccccc23)cc1C(N)=O	82*	-2	-2	-1	8	5	7
Brc1ccc(/C=N/Nc2ccccn2)cc1	78*	-15	15	1	-2	3	4
O=C(/C(=C/c1ccc(Cl)cc1)c1nc2ccccc2[nH]1)c1ccccc1	107*	-10	-19	-1	5	-3	39
COc1cc(/C=N/Nc2nc3ccccc3s2)cc([N+](=O)[O-])c1O	76*	-13	25	4	5	19	1
CCCOc1nc(C)cc(COC)c1C(N)=O	1	-3	0	0	0	3	.
COc1cc2oc(-c3ccc(O)cc3)cc(=O)c2c(O)c1OC	78*	.	-11	.	.	.	42
O=[N+]([O-])c1ccc2c(c1)ncn2-c1ccccc1	83*	-3	0	3	-2	0	20
Cc1cc(C)cc(NC(=O)c2sc3nc(C)cc(C)c3c2N)c1	.	.	.	.	.	-4	.
c1ccc(SCc2cn(C[C@H]3CC[C@@H]([C@@H]4CC[C@H](Cn5cc(CSc6ccccc6)nn5)O4)O3)nn2)cc1	.	.	.	.	.	10	.
C(=N\Nc1ncnc2nc[nH]c12)/c1cccs1	77*	-5	-3	-1	6	-1	40
CCOCCCn1c(=N)c(C(N)=S)cc2c(=O)n3cccc(C)c3nc21	0	-4	-8	-1	0	-3	.
O=[N+]([O-])/C(=C\Nc1ccccc1Cl)S(=O)(=O)c1ccccc1	0	2	-3	1	-2	1	.
Cc1ccc2nc(NC(=O)C3CCN(S(=O)(=O)c4cccnc4)CC3)sc2c1	80*	-13	-2	2	-7	7	5
SMILES	zVAD death inh	RBBP9 inh	TNF death inh	Wee1 degr inh	p97 inhibitor	M18AAP inhibitor	zVAD necrop conf
COc1ccc2nc(NC(=O)C3CCN(S(=O)(=O)c4cccnc4)CC3)sc2c1	88*	0	0	0	1	-8	5
CCCN(CCC)CCNC(=O)C1CCN(S(=O)(=O)c2cccc3nsnc23)CC1	.	.	.	.	.	2	.
CC(=O)Nc1ccc(Sc2ncccc2C(=O)Nc2ccc(OC(F)(F)F)cc2)cn1	80*	-10	-11	-1	-2	-1	77*
c1ccc(-c2cnc(-c3cccnc3)o2)cc1	79*	-10	-14	1	1	-7	47
Cc1ccc(NC(=S)NNC(=S)Nc2cccc(C(F)(F)F)c2)cc1	76*	-3	6	4	5	28	5
O=C(Nc1cccc(Cl)c1)Nc1nccs1	82*!	-9	11	-2	13	3	11
CCOc1ccccc1N(CC(=O)NCCc1ccccc1)C(=O)CCC(=O)Nc1ccccn1	.	.	.	.	.	2	.
Cc1ccc(NC(=O)c2noc3c2CCCCC3)cc1	82*	-7	2	4	1	1	2
COC(=O)c1ccc(NC(=O)Nc2ccc(OC)c(OC)c2)cc1	82*	-1	1	0	6	5	1
O=C(NCCN1C(=O)C2C3C=CC(C3)C2C1=O)Nc1ccc(Br)cc1 (centres undefined)	76*	-8	1	1	-4	4	2
C/C(=N\Nc1ccccc1)c1cccc(N)c1	.	.	.	.	.	14	.
CCn1c2ccccc2c2cc([N+](=O)[O-])ccc21	2	-6	0	-2	3	3	.
O=C(Nc1nccs1)c1ccc(NC(=O)c2ccco2)cc1	84*	1	21	3	3	1	48
CC(C)Oc1ccccc1C1NC(=O)CCC1[N+](=O)[O-] (centres undefined)	.	.	.	.	.	1	.
COc1ccc(O)c(/C=N/Nc2nc3ccccc3[nH]2)c1	22	4	20	2	2	22	.
CCOC(=O)c1c(S(=O)(=O)NCC(=O)Nc2cccc(C)c2)c(C)n(C)c1C	.	.	.	.	.	3	.
Brc1ccc(COn2ccnc2)cc1	91*	1	61*	1	0	4	75*
CCC(=O)Nc1ccc(C(=O)NNC(=O)COc2cc(C)ccc2C)cc1	85*	0	1	2	5	3	45
Fc1cccc(/C=N/Nc2ccc(Cl)nn2)c1	.	.	.	.	.	9	.

Bioassay records (PubChem)
